In ChEMBL document CHEMBL4765320, “Identification and optimization of piperine analogues as neuroprotective agents for the treatment of Parkinson's disease via the activation of Nrf2/keap1 pathway” (Eur J Med Chem, 2020):
Activity calls are given as the source filed them. The rule behind the calls is not given here.

How the values were obtained:
[1] = system: PC-12; assay: Upregulation of NQO1 expression in rat PC-12 cell incubated for 24 hrs by Western blot analysis; format: functional
Procedure, shortened: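 PC12 cells treated with compound for 24 h; lysates resolved by SDS-PAGE, transferred to PVDF and probed for HO-1 and NQO1; band intensities quantified densitometrically. Mean ± SD of three independent experiments.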

[2] = system: Mus musculus; assay: Neuroprotective activity in lesioned C57BL/6 mouse model of Parkinson's disease assessed as increase in time spent on rotarod at 100 mg/kg, po administered for 2 week before MPTP stimulation by rotarod test; format: functional; settings: time 2 weeks
Procedure, shortened: (§1)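 Male 10-week-old C57BL/6 mice (20–23 g), n = 6/group. Prophylactic: oral compound (50 or 100 mg/kg in saline) 2 weeks, then MPTP-HCl 25 mg/kg i.p. in week 3. Therapeutic: MPTP-HCl 25 mg/kg i.p. 1 week, then oral 100 mg/kg 2 weeks. Saline vehicle. Pole/rotarod training last 3 days; TH immunohistochemistry on SNpc and striatum.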

[3] = system: Mus musculus; assay: Neuroprotective activity against lesioned C57BL/6 mouse model of Parkinson's disease assessed as increase in number of TH positive cells at 50 to 100 mg/kg , po administered for 2 week before MPTP stimulation by Immuno histochemistry assays; format: functional; settings: dose 50-100 mg/kg, time 2 weeks; procedure, shortened: as §1
[4] = system: Mus musculus; assay: Neuroprotective activity against lesioned C57BL/6 mouse model of Parkinson's disease assessed as increase in expression of HO-1 and NQO1 at 50 to 100 mg/kg , po administered for 2 week before MPTP stimulation by western blotting assays; format: functional, organism-based; settings: Brain, dose 50-100 mg/kg, time 2.0 weeks
[5] = system: Mus musculus; assay: Neuroprotective activity in lesioned C57BL/6 mouse model of Parkinson's disease assessed as assessed as reduction in climbing down time at 50 mg/kg, po administered for 2 week before MPTP stimulation by pole test; format: functional; settings: C57BL/6, po, 336 h, time 2 weeks; procedure, shortened: as §1
[6] = system: PC-12; assay: Inhibition of H202-induced apoptosis in rat PC-12 cells assessed as viable cells at 50 uM after 24 hrs by Annexin-V-FITC/PI-staining based flow cytometric analysis (reference value: 52.01%); format: functional; settings: read-out: Activity
Procedure, shortened: (§2)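 PC12 cells seeded 2 × 10⁵/well for 24 h, pretreated 24 h with 12.5, 25, 50 or 100 µM compound, then given fresh medium containing 650 µM H2O2. Harvested cells washed in binding buffer, stained 5 min with Annexin V-FITC/PI, analysed by flow cytometry.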

[7] = system: Mus musculus; assay: Neuroprotective activity in lesioned C57BL/6 mouse model of Parkinson's disease assessed as assessed as reduction in climbing down time at 100 mg/kg, po administered for 2 week before MPTP stimulation by pole test; format: functional; settings: C57BL/6, po, 336 h, time 2 weeks; procedure, shortened: as §1
[8] = system: PC-12; assay: Inhibition of H2O2-induced mitochondrial membrane potential loss in rat PC-12 cells pretreated for 24 hrs followed by H2O2 challenge and measured after 24 hrs by JC-1 staining based fluorescence microplate reader assay; settings: dose 12.5-50 µM, time 48.0 hrs
[9] = system: PC-12; assay: Cytoprotection activity against H2O2-induced rat PC12-shNT cell assessed as cell viability at 12.5 to 100 uM pretreated for 24 hrs followed by H2O2 challenge and measured after 24 hrs by MTT assay; format: functional, cell-based; settings: dose 12.5-100 µM, time 48.0 hrs
Procedure, shortened: (§3)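 PC12 lines made by lentiviral shRNA against rat Nrf2 (shNrf2-2) or scrambled control (shNT), selected with 0.5 mg/mL G418, knockdown confirmed by Western blot. Pretreated 24 h with 12.5, 25.0, 50.0 or 100 µM compound, then H2O2 for 24 h; viability by MTT; mean ± SD, three independent experiments.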

[10] = system: PC-12; assay: Cytoprotection activity against H2O2-induced rat PC12-shNrf2-2 cell assessed as cell viability at 12.5 to 100 uM pretreated for 24 hrs followed by H2O2 challenge and measured after 24 hrs by MTT assay; format: functional, cell-based; settings: dose 12.5-100 µM, time 48.0 hrs; procedure, shortened: as §3
[11] = system: PC-12; assay: Cytotoxicity against rat PC-12 cells assessed as increase LDH content in presence of H2O2 incubated at 50 to 100 uM for 24 hrs by Lactate dehydrogenase assay; format: cell-based; settings: pc-12, 24 h, dose 50-100 µM
Procedure, shortened: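 PC12 cells seeded 1 × 10⁴/well for 24 h, pretreated with compound at several concentrations (12.5–100 µM range), then challenged with H2O2; LDH released into medium quantified as membrane-damage marker. Mean ± SD, three independent experiments.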

[12] = system: Mus musculus; assay: Neuroprotective activity against lesioned C57BL/6 mouse model of Parkinson's disease assessed as upregulation of Nrf2 in SNpc and striatum area at 100 mg/kg , po administered for 2 week before MPTP stimulation by Immuno histochemistry assays; format: functional, organism-based; settings: Brain, time 2.0 weeks
Procedure, shortened: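 Prophylactic regimen in male C57BL/6 mice (n = 6): oral compound 100 mg/kg in saline 2 weeks, then MPTP-HCl 25 mg/kg i.p. in week 3. Nrf2 immunohistochemistry in striatum and SNpc, quantified as Nrf2-immunopositive density relative to total area; mean ± SD.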

[13] = target: T1, Nuclear factor erythroid 2-related factor 2 (Homo sapiens) (UniProt Q16236); assay: Activation of Nrf2 in human HepG2-ARE-C8 cells assessed as fold change at 12.5 uM measured after 12 hrs by luciferase reporter gene assay relative to control; format: cell-based; settings: filed as activator
T1 sequence (whole entry): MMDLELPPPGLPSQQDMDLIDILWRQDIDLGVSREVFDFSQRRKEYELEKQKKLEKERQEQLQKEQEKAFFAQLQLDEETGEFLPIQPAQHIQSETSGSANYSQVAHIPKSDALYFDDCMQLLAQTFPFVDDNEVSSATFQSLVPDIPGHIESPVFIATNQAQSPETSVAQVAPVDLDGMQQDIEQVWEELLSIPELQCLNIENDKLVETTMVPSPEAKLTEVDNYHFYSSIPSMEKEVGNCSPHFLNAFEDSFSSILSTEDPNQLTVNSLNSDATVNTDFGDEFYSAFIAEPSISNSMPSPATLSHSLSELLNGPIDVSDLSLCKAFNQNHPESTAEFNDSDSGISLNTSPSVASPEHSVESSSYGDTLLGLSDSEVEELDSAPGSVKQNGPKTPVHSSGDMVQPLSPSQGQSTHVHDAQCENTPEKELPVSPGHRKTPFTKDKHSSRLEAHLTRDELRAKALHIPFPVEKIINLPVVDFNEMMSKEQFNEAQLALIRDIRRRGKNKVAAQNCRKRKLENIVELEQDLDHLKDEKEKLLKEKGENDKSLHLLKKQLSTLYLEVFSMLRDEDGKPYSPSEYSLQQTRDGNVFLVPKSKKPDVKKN

[14] = system: PC-12; assay: Neuroprotective activity against H2O2-induced cytotoxicity in rat PC-12 cells assessed as cell viability at 12.5 uM pretreated for 24 hrs followed by H2O2 challenge and measured after 24 hrs by MTT assay (reference value: 52.81 +/- 6%); format: functional; settings: time 48 hrs, read-out: Activity
[15] = system: PC-12; assay: Inhibition of H202-induced apoptosis in rat PC-12 cells assessed as late apoptotic cells at 25 uM after 24 hrs by Annexin-V-FITC/PI-staining based flow cytometric analysis (reference value: 32.5%); format: functional; parameters: scale not given: the % may be the effect or the level left; procedure, shortened: as §2
[16] = system: Mus musculus; assay: Neuroprotective activity in lesioned C57BL/6 mouse model of Parkinson's disease assessed as increase in time spent on rotarod at 50 mg/kg, po administered for 2 week before MPTP stimulation by rotarod test; format: functional; settings: time 2 weeks; procedure, shortened: as §1

Structure (SMILES): COc1ccccc1/C=C/C=C/C(=O)N1CCCCC1
- Activity [1]: Active
- Time [2]: 226.2 s
- Activity [3]: 30.7%
- Activity [4]: Active
- inhibition in vivo at 50 mg/kg [5]: 38.1%
- viability at 50 µM [6]: 74.8%
- inhibition in vivo at 100 mg/kg [7]: 34.5%
- inhibition [8]: Dose-dependent effect
- Activity [9]: Active
- Activity [10]: inactive
- Activity [11]: Toxic
- Activity [12]: Active
- fold change (FC) [13]: 3
- viability at 12.5 µM [14]: 88.8%
- Activity [15]: 18.04%
- Time [16]: 253.7 s
